These results are taken from ChEMBL document CHEMBL4513216, “Probing the Open Global Health Chemical Diversity Library for Multistage-Active Starting Points for Next-Generation Antimalarials” (ACS Infect Dis, 2020).

SMILES strings stand for the structures.

The data set in a line: Toxicity liver stage against HepG2, at 10uM. Further details: test concentration 10 uM, cell line HepG2-A16-CD81EGFP. As to conditions: human, HepG2-A16-CD81EGFP cells; read-out: INHIBITION
The data set is classed as cell-based. In short, it runs like this: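 Uninfected HepG2-A16-CD81EGFP cells, 3 × 10^3 per well, 1536-well, plated on prespotted compound at 10 μM final, parasite-free screening media added to match infected plates; puromycin 10 μM positive, DMSO 0.5% negative; run in parallel with 48 h PbLuc assay at 37 °C, 5% CO2; viability by CellTiter-Glo luminescence, normalized to controls.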
In the case of `Nc1nc2cn(C3CCCC3)c(=O)c-2c[nH]1`, the cytotoxicity at 10 µM is -14.5%.

As to `Cc1cnn(C(C)C2CC2)c1NC(=O)c1cnccn1` (stereo unspecified), the cytotoxicity at 10 µM is -5.39%.

Consider `Cc1cnc(C(=O)N2CC(=O)N(c3ccccc3Cl)CC2C)cn1` (stereo unspecified), for which the cytotoxicity at 10 µM was -8.23%.

For the compound `O=C(NCC1CC[C@@H]2[C@@H]1OCCN2Cc1cccs1)c1ccco1` (stereo partly specified), the cytotoxicity at 10 µM came to 3.23%.

On to `O=C(NC1CCN(C2CC2)C1)c1cn(-c2ccc(F)cc2)nn1` (stereo unspecified), for which the cytotoxicity at 10 µM was -2.25%.

Consider `CC1=N[C@@]2(CC[C@@H]3CN(C(=O)NCC(C)C)C[C@@H]32)C(=O)N1CC(C)C`, for which the cytotoxicity at 10 µM was found to be 2.68%.

On to `COCCNC(=O)C1CN(Cc2ccsc2)Cc2ccnn2C1` (stereo unspecified), for which the cytotoxicity at 10 µM is -6.07%.

For `CN(Cc1nccs1)c1nc(-c2ccccn2)nc2c1CCNCC2`, the cytotoxicity at 10 µM is -14%.

Turning to `Cc1nccc(C2CCCN(C(=O)c3cncnc3)C2)n1` (stereo unspecified), the cytotoxicity at 10 µM stood at 4.1%.

`CCc1cc(N2CCSCC2)n2nc(C)c(C)c2n1`: the cytotoxicity at 10 µM was -0.854%.

For `Cc1noc(C)c1-c1nc(N(C)CCN(C)C)ncc1-c1cnccn1`, the cytotoxicity at 10 µM was -12.4%.

`O=C(c1ccoc1)N(Cc1ccccn1)C1CC1`: the cytotoxicity at 10 µM was -15%.

`COCCOc1ccc(NC(=O)C2CC(=O)N(C3CC3)C2)cn1` (stereo unspecified): the cytotoxicity at 10 µM was -6.93%.

For the compound `CN1C(=O)CC(c2cnn(C)c2)C12CCN(C(=O)C1CC=CC1)CC2` (stereo unspecified), the cytotoxicity at 10 µM was 5.84%.

As to `CCS(=O)(=O)NCCCn1ncc2c(C)cccc21`, the cytotoxicity at 10 µM is 6.8%.

In the case of `O=C(Cn1ccc2ncccc2c1=O)N1CCSCC1`, the cytotoxicity at 10 µM is -3.06%.

Regarding `CCc1nc(C2CCCN2CC(=O)Nc2c(C)nn(C)c2C)no1` (stereo unspecified), the cytotoxicity at 10 µM was -31.4%.

In the case of `Cc1cc(CN2CCN3C[C@H](c4ccccc4)[C@@H](CO)[C@H]3C2)on1`, the cytotoxicity at 10 µM stood at 7.66%.

`NC(CC1CCCCC1)c1ccccc1` (stereo unspecified): the cytotoxicity at 10 µM was -4.8%.

As to `Cc1cc(C)n(C2CN(c3ncnc4c3CCC4)C2)n1`, the cytotoxicity at 10 µM is 8.09%.

Turning to `CC(C)N(C)Cc1cnc2n1CCN(CCc1ccccc1)C2`, the cytotoxicity at 10 µM was -4.58%.

`N#CC1(NC(=O)c2ccn(-c3ccccc3Cl)n2)CCSC1` (stereo unspecified): the cytotoxicity at 10 µM stood at 0.462%.

In the case of `CCOCC(=O)N1CCC2(CC1)CC(c1ccccc1)CO2` (stereo unspecified), the cytotoxicity at 10 µM was -113%.

For `CN1CCc2[nH]nc(C(=O)N3CCC4(CN(C)C(=O)O4)C3)c2C1` (stereo unspecified), the cytotoxicity at 10 µM is -46.4%.

With `COc1ccc(CN2C[C@@H]3CN(C(=O)[C@H]4CCCO4)C[C@@H]3C2=O)cc1`, the cytotoxicity at 10 µM was -0.0368%.

In the case of `CC(=O)NC1CCN(c2cnc(C3CCNCC3)cn2)CC1`, the cytotoxicity at 10 µM was 8%.

With `Cn1nc2c(cc1=O)CN(Cc1nc(-c3cccnc3)no1)CC2`, the cytotoxicity at 10 µM is -14.6%.

On to `Clc1ccc(-c2ccc(C3CNCCO3)nc2)cc1` (stereo unspecified), for which the cytotoxicity at 10 µM was -5.86%.

For the compound `CNC(=O)[C@@H]1CCO[C@@H]2CCN(Cc3ccsc3)C[C@H]21`, the cytotoxicity at 10 µM is -78.3%.

On to `COCCN1C[C@H]2[C@@H](C1)N(C(=O)c1cccs1)CC[C@H]2OC`, for which the cytotoxicity at 10 µM was -2.03%.

Turning to `CCCN1CCC(Nc2cc(-c3ccccc3)ccc2OC)CC1`, the cytotoxicity at 10 µM was determined as 0.906%.

`Cc1cc2[nH]c(CN3CCOC(C(F)(F)F)C3)cc(=O)n2n1` (stereo unspecified): the cytotoxicity at 10 µM was -21.2%.

Turning to `CN(C)C(=O)NCC(=O)N1CCCC2(CCC(=O)N(CC3CC3)C2)C1` (stereo unspecified), the cytotoxicity at 10 µM was -8.38%.

Consider `Cn1cncc1CNC1CC2(CCN(CC3CC3)CC2)c2ccccc21` (stereo unspecified), for which the cytotoxicity at 10 µM worked out at 0.565%.

As for `CCOCCOC(C)C(=O)Nc1ccc2[nH]c(C)cc2c1` (stereo unspecified), the cytotoxicity at 10 µM is 5.35%.

`COc1ccc(CNCCc2cccc(C(N)=O)c2)cc1O`: the cytotoxicity at 10 µM came out at 8.42%.

In the case of `CN1C[C@@H]2CN(C(=O)C3CCOC3)C[C@@H]2C1=O` (stereo partly specified), the cytotoxicity at 10 µM was -127%.

`O=C(NCC1(O)CCC1)c1cccc(-n2cccn2)c1`: the cytotoxicity at 10 µM was -2.44%.

`CCc1nnc(Nc2cc(C)nc(C3CCN(c4ccncn4)C3)n2)s1` (stereo unspecified): the cytotoxicity at 10 µM came out at 4.38%.

Take `O=C(Cn1cncn1)NCC1(O)CCCc2ccccc21` (stereo unspecified): the cytotoxicity at 10 µM is -54.8%.

For `Cc1nc(CN2CCC(CNC(=O)C3CCOC3)CC2)oc1C` (stereo unspecified), the cytotoxicity at 10 µM was 0.0966%.

In the case of `CCSCCNC(=O)C(c1cccc(C)c1)N(C)C` (stereo unspecified), the cytotoxicity at 10 µM was -23%.

Consider `COc1ccc(CC(=O)N2Cc3nccn3CC(CN(C)C)C2)cc1` (stereo unspecified), for which the cytotoxicity at 10 µM was -116%.

Take `O=C(CCc1nc2cccnc2[nH]1)Nc1ccc2c(c1)NC(=O)CO2`: the cytotoxicity at 10 µM is -1.94%.

Take `Cc1cccc(NC2CCc3c2[nH]c(=O)n(C2CCCCC2)c3=O)c1C` (stereo unspecified): the cytotoxicity at 10 µM is 5.05%.

Consider `CNC(=O)C(CC(C)C)NC(=O)c1cccc(-c2nc(C)cs2)c1` (stereo unspecified), for which the cytotoxicity at 10 µM was found to be 14.5%.

`Cc1cc(=O)c(C(=O)Nc2cccc(CCN3CCCC3)c2)c[nH]1`: the cytotoxicity at 10 µM turned out to be 7.49%.

On to `CCc1ncc(CN(C)C2CCN(c3sccc3C#N)C2=O)s1` (stereo unspecified), for which the cytotoxicity at 10 µM is -0.876%.

Take `CCN1CCc2cc(C(=O)N(C)C)c(NCC3CC3)nc2CC1`: the cytotoxicity at 10 µM amounted to 4.65%.

As for `COC(=O)c1ccoc1CN(C1CC1)C1CCS(=O)(=O)C1` (stereo unspecified), the cytotoxicity at 10 µM worked out at 2.22%.

For `CN(Cc1ccco1)C[C@@H]1OC[C@H]2CN(Cc3nccs3)CC[C@H]21`, the cytotoxicity at 10 µM was -5.46%.

With `CCOC(=O)N1CCN(c2nc(NCCO)c3ccccc3n2)CC1`, the cytotoxicity at 10 µM was -1.32%.

Turning to `CC(C)N1CCCC(C(=O)NCCc2csc(-c3ccncc3)n2)C1` (stereo unspecified), the cytotoxicity at 10 µM was -17.4%.

For the compound `CCC(CN1CCCC1)NC(=O)Cc1c(C)[nH]c2cc(C)cc(C)c12` (stereo unspecified), the cytotoxicity at 10 µM is 2.73%.

For `Cc1cc(NC(=O)C2CCN(c3ncccc3C#N)CC2)no1`, the cytotoxicity at 10 µM worked out at 3.54%.

For the compound `CC[C@@H]1N(Cc2nccs2)CCC[C@]12CCC(=O)N2C`, the cytotoxicity at 10 µM came to 0.287%.

On to `CCN(CC)S(=O)(=O)CCNc1nnc(C(C)C)s1`, for which the cytotoxicity at 10 µM was 7.2%.

As for `CNC(=O)NC(=O)CN1CCN(CC2CC2)c2ccccc21`, the cytotoxicity at 10 µM is 10.4%.

`CN(C)[C@@H]1CCN(c2ncccn2)[C@H]1Cc1ccncc1`: the cytotoxicity at 10 µM was -17.9%.

As to `Cc1nc(-c2ccsc2)ccc1C(=O)NCCN1CCOCC1`, the cytotoxicity at 10 µM was -10.2%.

Take `CCCC(=O)N1CCC(c2cc3n(n2)[C@@H](C(F)(F)F)C[C@@H](C)N3)CC1`: the cytotoxicity at 10 µM was -10.3%.

Regarding `CCNCc1ccc(OCc2ccc3c(c2)OCCO3)cc1`, the cytotoxicity at 10 µM was 2.44%.

For `CCn1cnnc1CNC(=O)N(C)Cc1ccccc1OC`, the cytotoxicity at 10 µM is -7.32%.

As to `N#Cc1ccccc1C(=O)NCCC1CN(Cc2ccco2)CCO1` (stereo unspecified), the cytotoxicity at 10 µM was -7.25%.

Turning to `O=C1CC(c2ccc(F)cc2)c2cnn(C3CCCC3)c2N1` (stereo unspecified), the cytotoxicity at 10 µM turned out to be 3.82%.

In the case of `CC(=O)N1CCC(C)(c2cc(C(=O)NCC3CC3)nc(C)n2)CC1`, the cytotoxicity at 10 µM is 2.87%.

As to `O=C(Nc1ccccc1)c1cc2n(n1)CCCN(C(=O)N1CCCC1)C2`, the cytotoxicity at 10 µM is -70.3%.

Consider `O=C(CSc1ccc(F)cc1F)NS(=O)(=O)c1ccc2c(c1)OCCO2`, for which the cytotoxicity at 10 µM is -10.7%.

For `CCC(CC)NC(=O)c1ncn2c1CN(CC)S(=O)(=O)c1ccccc1-2`, the cytotoxicity at 10 µM was -85.1%.

Turning to `O=C(NCC1(CO)CC1)c1ccccc1Cl`, the cytotoxicity at 10 µM was 5.47%.

As to `CC1CCN(C(=O)C(C)N2CCN(c3nccs3)CC2)CC1` (stereo unspecified), the cytotoxicity at 10 µM was determined as 0.583%.
